Results taken from ChEMBL document CHEMBL4613300, “Pharmacophore-Based Virtual Screening for Identification of Negative Modulators of GLI1 as Potential Anticancer Agents” (ACS Med Chem Lett, 2020).
The source made the active and inactive calls. The calls are words filed in the database; no cut-off is given here.

Tests used:
[1] = target: T1, Zinc finger protein GLI1 (Mus musculus) (UniProt P47806); experiment: Inhibition of GLI1 transcriptional activity in HH-responsive mouse NIH3T3 cells assessed as reduction in GLI1 protein expression at 5 uM incubated for 48 hrs in presence of SAG by Western blot analysis; format: cell-based
T1 sequence (whole entry): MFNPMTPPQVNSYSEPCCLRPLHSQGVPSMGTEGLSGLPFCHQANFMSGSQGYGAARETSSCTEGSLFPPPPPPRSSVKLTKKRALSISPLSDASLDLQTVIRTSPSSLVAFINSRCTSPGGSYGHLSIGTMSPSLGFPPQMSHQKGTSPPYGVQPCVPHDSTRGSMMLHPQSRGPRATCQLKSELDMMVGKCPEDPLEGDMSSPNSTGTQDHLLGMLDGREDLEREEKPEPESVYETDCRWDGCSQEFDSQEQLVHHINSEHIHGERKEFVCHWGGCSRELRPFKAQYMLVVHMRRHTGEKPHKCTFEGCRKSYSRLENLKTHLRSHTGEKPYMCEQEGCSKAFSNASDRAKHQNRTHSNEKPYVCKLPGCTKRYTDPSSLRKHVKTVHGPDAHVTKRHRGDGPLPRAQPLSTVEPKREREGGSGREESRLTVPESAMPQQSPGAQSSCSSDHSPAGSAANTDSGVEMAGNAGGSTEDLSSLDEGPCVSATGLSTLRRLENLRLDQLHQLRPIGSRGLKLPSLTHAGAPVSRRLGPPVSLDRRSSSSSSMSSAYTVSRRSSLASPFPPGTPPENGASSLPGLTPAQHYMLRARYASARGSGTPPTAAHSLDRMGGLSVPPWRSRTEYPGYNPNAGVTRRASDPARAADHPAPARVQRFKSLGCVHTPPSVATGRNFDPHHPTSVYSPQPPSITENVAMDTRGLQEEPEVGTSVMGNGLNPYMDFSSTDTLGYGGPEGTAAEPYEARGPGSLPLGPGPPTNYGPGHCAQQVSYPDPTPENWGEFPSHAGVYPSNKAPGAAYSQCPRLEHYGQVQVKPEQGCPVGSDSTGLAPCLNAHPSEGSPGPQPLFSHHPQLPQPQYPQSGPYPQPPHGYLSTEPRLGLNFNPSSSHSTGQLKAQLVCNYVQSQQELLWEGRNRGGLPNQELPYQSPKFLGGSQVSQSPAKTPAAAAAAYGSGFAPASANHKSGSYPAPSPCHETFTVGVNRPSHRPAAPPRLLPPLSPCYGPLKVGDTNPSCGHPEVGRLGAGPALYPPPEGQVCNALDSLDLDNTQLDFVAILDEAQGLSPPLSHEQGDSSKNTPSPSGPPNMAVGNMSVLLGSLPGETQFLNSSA
Procedure, shortened: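 Murine NIH3T3 cells given 100 nM SAG plus compound (5 μM) or DMSO for 48 h. Endogenous GLI1 protein measured by Western blot with HSP90 as loading control, band quantified against SAG-treated cells.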

A-375 [2] = experiment: Antiproliferative activity against human A375 cells transfected with lentivrus-encoding shRNA against GLI1 assessed as reduction in cell viability incubated for 72 hrs by trypan blue or crystal violet staining based assay; format: functional
Procedure, shortened: (§1)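 A375 melanoma cells transduced with control lentivirus (LV-c), LV-shGLI1 or LV-shGLI2, with knockdown checked by Western blot (HSP90 loading control). Cells treated with DMSO or compound at the indicated doses for 72 h, then viability read. Values are mean ± SD of at least three independent experiments.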

[3] = target: T2, Zinc finger protein GLI1 (Homo sapiens) (UniProt P08151); experiment: Inhibition of GLI1 transcriptional activity in human A375 cells assessed as downregulation of GLI2 mRNA expression at 5 uM incubated for 48 hrs by qPCR analysis; format: cell-based; conditions: A-375
T2 sequence (whole entry): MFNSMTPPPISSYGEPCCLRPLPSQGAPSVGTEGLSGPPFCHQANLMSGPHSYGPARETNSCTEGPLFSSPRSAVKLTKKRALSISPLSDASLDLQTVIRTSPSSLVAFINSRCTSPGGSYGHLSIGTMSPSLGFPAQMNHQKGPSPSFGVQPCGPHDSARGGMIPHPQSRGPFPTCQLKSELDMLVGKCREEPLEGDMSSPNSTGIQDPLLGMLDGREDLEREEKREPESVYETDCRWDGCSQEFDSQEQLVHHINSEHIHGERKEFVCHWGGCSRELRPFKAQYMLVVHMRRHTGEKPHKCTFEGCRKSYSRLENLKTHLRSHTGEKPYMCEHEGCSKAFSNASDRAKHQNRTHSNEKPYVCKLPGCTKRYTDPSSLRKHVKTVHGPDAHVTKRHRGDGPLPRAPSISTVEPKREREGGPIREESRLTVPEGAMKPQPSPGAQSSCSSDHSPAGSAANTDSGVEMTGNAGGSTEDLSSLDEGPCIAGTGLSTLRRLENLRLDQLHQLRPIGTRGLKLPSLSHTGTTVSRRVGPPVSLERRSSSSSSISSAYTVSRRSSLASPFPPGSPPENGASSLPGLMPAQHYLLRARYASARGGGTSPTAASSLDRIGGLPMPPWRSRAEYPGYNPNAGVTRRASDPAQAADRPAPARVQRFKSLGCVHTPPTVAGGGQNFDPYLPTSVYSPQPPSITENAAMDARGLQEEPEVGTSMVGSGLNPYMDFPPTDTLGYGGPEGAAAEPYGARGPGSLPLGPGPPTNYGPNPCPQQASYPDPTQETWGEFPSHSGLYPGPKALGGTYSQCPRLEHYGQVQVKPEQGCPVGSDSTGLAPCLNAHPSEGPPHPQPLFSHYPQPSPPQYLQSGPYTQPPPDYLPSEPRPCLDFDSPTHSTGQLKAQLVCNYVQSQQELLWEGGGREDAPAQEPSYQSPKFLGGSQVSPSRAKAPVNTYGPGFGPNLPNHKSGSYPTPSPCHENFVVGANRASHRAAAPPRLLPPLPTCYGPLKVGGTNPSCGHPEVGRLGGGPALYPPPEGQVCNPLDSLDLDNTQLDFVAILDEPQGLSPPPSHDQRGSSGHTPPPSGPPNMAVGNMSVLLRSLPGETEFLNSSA
Procedure, shortened: (§2)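 A375 cells treated with compound (5 μM) or DMSO for 48 h. mRNA measured by qPCR as gene/(mean of HPRT and EIF2α) ratio, DMSO control set to 1. Mean ± SD.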

[4] = target: T2, Zinc finger protein GLI1 (Homo sapiens); experiment: Inhibition of GLI1 transcriptional activity in human A375 cells assessed as downregulation of PTCH1 mRNA expression at 5 uM incubated for 48 hrs by qPCR analysis; format: cell-based; conditions: A-375; procedure, shortened: as §2
[5] = target: T2, Zinc finger protein GLI1 (Homo sapiens); experiment: Inhibition of GLI1 transcriptional activity in human A375 cells assessed as downregulation of HIP1 mRNA expression at 5 uM incubated for 48 hrs by qPCR analysis; format: cell-based; conditions: A-375; procedure, shortened: as §2
Daoy = experiment: Antiproliferative activity against human DaOY cells assessed as reduction in cell viability incubated for 72 hrs by trypan blue or crystal violet staining based assay; format: functional; conditions: Homo sapiens, Daoy, 72 h; read-out: IC50
A-375 [6] = experiment: Antiproliferative activity against human A375 cells assessed as reduction in cell viability incubated for 72 hrs by trypan blue or crystal violet staining based assay; format: functional; conditions: Homo sapiens, A-375, 72 h; read-out: IC50
MCF-10A = experiment: Cytotoxicity against human MCF10A cells assessed as reduction in cell viability incubated for 72 hrs by trypan blue or crystal violet staining based assay
[7] = target: T2, Zinc finger protein GLI1 (Homo sapiens); experiment: Inhibition of GLI1 transcriptional activity in human A375 cells assessed as downregulation of Cyclin D1 mRNA expression at 5 uM incubated for 48 hrs by qPCR analysis; format: cell-based; conditions: A-375; procedure, shortened: as §2
[8] = target: T1, Zinc finger protein GLI1 (Mus musculus); experiment: Inhibition of GLI1 transcriptional activity in HH-responsive mouse NIH3T3 cells assessed as reduction in SAG-induced luciferase activity at 5 uM incubated for 48 hrs by luciferase reporter gene assay relative to control; format: cell-based
Procedure, shortened: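 HH-responsive NIH3T3 cells carrying a GLI-dependent firefly luciferase reporter with renilla control, treated 48 h with 100 nM SAG plus compound (5 μM). Firefly/renilla ratio normalised to SAG-only cells set at 100%, reported as percent inhibition.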

[9] = target: T2, Zinc finger protein GLI1 (Homo sapiens); experiment: Inhibition of GLI1 transcriptional activity in human A375 cells assessed as downregulation of GLI1 mRNA expression at 5 uM incubated for 48 hrs by qPCR analysis; format: cell-based; conditions: A-375; procedure, shortened: as §2
A-375 [10] = experiment: Antiproliferative activity against human A375 cells transfected with lentivrus-encoding shRNA against GLI2 assessed as reduction in cell viability incubated for 72 hrs by trypan blue or crystal violet staining based assay; format: functional; procedure, shortened: as §1

inhibition [1]: Active
inhibition [3]: Active
inhibition [4]: Active
inhibition [5]: Active
IC50 (A-375 [6]): 4.1 µM
inhibition [7]: Active
inhibition [8]: 42%
inhibition [9]: Active
Compound: CCOC(=O)c1c(-c2ccccc2)csc1NC(NC(=O)CC)C(Cl)(Cl)Cl (configuration not stated)
Activity (A-375 [2]): inactive
IC50 (Daoy): 6 µM
Activity (MCF-10A): Non-Toxic
Activity (A-375 [10]): inactive
